Reference: paper PMC12077508 (Science Advances, 2025)
pEC50: −log10 of the molar value.

Assays:
[1] = target: T1, OR5K1 (Homo sapiens, UniProt Q8NHB7); assay: cAMPr fluorescence imaging in transfected HEK293T cells; type: cell-based
T1 sequence (Q8NHB7 1-308): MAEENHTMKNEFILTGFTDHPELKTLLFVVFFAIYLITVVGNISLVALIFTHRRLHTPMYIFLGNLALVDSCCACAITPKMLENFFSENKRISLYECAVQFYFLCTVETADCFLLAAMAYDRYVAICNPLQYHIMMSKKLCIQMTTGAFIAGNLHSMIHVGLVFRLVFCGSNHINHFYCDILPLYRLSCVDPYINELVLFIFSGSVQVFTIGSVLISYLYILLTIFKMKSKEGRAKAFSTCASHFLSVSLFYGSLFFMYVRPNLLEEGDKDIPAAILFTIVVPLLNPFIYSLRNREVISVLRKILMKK
Procedure, shortened: (§1)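 HEK293T cells stably expressing the cpGFP-based cAMP sensor cAMPr, on collagen-coated glass dishes, transfected with Rho-tagged receptor (N-terminal 20 residues of bovine rhodopsin) plus RTP1S. Each odorant concentration was tested in a separate experiment, with or without fibronectin, and curves were fitted for EC50 and Hill coefficient.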

[2] = target: T2, OR8D1 (Homo sapiens, UniProt Q8WZ84); assay: cAMPr fluorescence imaging in transfected HEK293T cells; type: cell-based
T2 sequence (Q8WZ84 1-308): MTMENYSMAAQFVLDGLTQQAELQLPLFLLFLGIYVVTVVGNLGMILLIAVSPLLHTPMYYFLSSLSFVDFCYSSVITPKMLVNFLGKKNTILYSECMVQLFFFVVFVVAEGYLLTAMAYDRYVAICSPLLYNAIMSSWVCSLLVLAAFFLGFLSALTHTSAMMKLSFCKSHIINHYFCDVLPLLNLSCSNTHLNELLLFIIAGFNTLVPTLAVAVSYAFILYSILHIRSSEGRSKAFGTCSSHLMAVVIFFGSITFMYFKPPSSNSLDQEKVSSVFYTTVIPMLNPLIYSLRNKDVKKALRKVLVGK

[3] = target: T3, Olfr73 (mOR-EG) (Mus musculus, UniProt Q920P2); assay: as above; type: cell-based
T3 sequence (Q920P2 1-313): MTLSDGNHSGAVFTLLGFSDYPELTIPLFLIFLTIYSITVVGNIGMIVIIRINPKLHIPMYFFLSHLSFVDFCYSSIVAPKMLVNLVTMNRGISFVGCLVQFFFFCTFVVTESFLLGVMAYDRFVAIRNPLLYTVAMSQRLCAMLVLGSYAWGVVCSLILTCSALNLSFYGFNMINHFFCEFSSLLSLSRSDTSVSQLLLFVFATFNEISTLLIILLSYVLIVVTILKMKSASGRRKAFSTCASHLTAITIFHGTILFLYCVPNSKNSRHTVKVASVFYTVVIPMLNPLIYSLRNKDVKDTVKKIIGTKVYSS

[4] = target: T4, OR51E1 (Homo sapiens, UniProt Q8TCB6); assay: cAMPr fluorescence imaging in transfected HEK293T cells; type: cell-based
T4 sequence (Q8TCB6 1-318): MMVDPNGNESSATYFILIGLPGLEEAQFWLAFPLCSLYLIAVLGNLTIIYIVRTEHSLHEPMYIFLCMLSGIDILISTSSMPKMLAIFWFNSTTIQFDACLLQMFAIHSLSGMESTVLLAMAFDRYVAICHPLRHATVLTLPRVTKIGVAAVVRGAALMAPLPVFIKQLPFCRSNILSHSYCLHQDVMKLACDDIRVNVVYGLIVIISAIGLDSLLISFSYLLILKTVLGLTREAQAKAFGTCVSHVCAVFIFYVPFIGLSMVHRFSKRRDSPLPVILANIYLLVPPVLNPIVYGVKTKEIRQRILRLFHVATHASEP
Procedure, shortened: as §1

[5] = target: T5, OR5P3 (Homo sapiens, UniProt Q8WZ94); assay: as above; type: cell-based
T5 sequence (Q8WZ94 1-311): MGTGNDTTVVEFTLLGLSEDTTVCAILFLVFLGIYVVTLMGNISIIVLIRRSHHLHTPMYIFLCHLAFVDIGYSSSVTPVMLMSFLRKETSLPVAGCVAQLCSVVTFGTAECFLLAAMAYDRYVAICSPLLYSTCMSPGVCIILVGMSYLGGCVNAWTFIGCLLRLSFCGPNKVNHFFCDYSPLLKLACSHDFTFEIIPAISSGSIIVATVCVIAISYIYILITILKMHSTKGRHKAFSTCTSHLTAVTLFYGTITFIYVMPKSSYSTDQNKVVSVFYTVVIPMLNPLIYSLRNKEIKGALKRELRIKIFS
Procedure, shortened: as §1

[6] = target: T6, OR5AN1 (Homo sapiens, UniProt Q8NGI8); assay: cAMPr fluorescence imaging in transfected HEK293T cells; type: cell-based
T6 sequence (Q8NGI8 1-311): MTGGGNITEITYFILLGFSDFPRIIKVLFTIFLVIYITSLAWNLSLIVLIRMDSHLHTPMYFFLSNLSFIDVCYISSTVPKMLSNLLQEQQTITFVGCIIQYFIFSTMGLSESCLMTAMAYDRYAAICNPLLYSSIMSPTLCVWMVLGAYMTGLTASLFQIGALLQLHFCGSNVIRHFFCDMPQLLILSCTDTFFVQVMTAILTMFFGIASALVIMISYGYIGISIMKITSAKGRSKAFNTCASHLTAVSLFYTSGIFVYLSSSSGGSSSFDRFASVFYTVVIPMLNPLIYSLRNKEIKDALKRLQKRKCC

[7] = target: T7, OR2W1 (Homo sapiens, UniProt Q9Y3N9); assay: as above; type: cell-based
T7 sequence (Q9Y3N9 1-320): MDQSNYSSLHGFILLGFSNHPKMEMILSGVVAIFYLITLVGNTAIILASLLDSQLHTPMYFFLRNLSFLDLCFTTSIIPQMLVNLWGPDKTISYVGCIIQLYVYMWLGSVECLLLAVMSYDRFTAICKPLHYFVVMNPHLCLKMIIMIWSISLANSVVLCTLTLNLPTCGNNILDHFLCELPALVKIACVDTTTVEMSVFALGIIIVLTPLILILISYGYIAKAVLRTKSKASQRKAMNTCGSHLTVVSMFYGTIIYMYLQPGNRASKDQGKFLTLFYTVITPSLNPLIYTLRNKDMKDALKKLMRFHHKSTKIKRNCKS

[8] = target: T8, OR2J2 (Homo sapiens, UniProt O76002); assay: cAMPr fluorescence imaging in transfected HEK293T cells; type: cell-based
T8 sequence (O76002 1-312): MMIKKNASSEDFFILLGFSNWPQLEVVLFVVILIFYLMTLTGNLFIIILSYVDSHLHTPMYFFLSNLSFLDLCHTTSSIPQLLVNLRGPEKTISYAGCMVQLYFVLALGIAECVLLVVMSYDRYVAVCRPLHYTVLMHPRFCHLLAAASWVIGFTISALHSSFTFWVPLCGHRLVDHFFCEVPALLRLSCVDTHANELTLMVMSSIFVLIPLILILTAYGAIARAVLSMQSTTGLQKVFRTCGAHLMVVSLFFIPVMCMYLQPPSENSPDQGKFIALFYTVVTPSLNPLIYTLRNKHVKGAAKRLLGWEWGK
Procedure, shortened: as §1

[9] = target: OR1D2; OR1D1 (Table 2) (Homo sapiens, UniProt P34982); assay: cell-based
OR1D2; OR1D1 (Table 2), sequence (P34982 whole entry): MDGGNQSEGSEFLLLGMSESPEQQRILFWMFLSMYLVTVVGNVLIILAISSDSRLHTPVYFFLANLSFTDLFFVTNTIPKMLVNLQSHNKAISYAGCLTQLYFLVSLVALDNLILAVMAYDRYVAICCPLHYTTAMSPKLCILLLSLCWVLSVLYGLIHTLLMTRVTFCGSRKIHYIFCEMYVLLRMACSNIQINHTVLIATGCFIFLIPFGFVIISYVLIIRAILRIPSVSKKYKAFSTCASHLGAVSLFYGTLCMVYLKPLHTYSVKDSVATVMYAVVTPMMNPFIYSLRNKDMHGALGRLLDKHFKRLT

Cc1nccnc1C [2,3-dimethyl pyrazine]
pEC50 [1]: 1.92

CC1=C(O)C(=O)CC1 [cyclotene]
pEC50 [2]: 2.96

C=CCc1ccc(O)c(OC)c1 [eugenol]
pEC50 [3]: 3.81

CC(C)CC(=O)O [isovaleric acid]
pEC50 [4]: 3.08

COC(=O)c1ccccc1N [methyl anthranilate]
pEC50 [5]: 2.66

CC1CCCCCCCCCCCCC(=O)C1 (centres unmarked) [muscone]
pEC50 [6]: 3.54

CCCCCOC(C)=O [pentyl acetate]
pEC50 [7]: 4.36

CC1=C(O)C(=O)OC1C (centres unmarked) [sotolon]
pEC50 [2]: 5.11

OCCc1ccccc1 [β-phenylethyl alcohol]
pEC50 [7]: 2.82

CCCCCCCC1CCC(=O)O1 (centres unmarked) [γ-undecalactone]
pEC50 [8]: 3.60
pEC50 [9]: 3.82
